The values that follow come from ChEMBL document CHEMBL1687909, “Design, synthesis, and biological evaluation of new cinnamic derivatives as antituberculosis agents” (J Med Chem, 2011).

pIC50: −log10 of the molar value. Converted amounts (≈) assume the structure as drawn. The source made the active and inactive calls. No cut-off for these calls is given here.

For orientation: MIC means the least concentration at which growth counts as inhibited. A high value points to a less susceptible organism. As usually defined, the pIC50 is the negative decadic logarithm of the IC50, by convention in mol/L.

Experiment [1] in a line: Selectivity index, ratio of IC50 for human THP1 cells to MIC for Mycobacterium tuberculosis H37Rv. Type of experiment: functional, THP-1.
For experiment [2], the system named is Mycobacterium tuberculosis. As to the kind of experiment: Antituberculosis activity against Mycobacterium tuberculosis H37Rv after 7 days by MTT assay. Format: functional. Conditions: 168 h. In a few lines:
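Colorimetric MTT microassay: serial 2-fold dilutions from DMSO stocks in Middlebrook 7H9 broth, bacterial suspension in 7H9 added. After 6 days, MTT (1 mg/mL) added; 1 day later solubilization buffer, OD 570 nm. MIC = lowest concentration inhibiting growth, untreated bacilli as growth control.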

Experiment [3] concerns THP-1. The experiment is described as follows: Cytotoxicity against human THP1 cells after 72 hrs by MTT assay. Format: cell-based. Conditions: THP-1, 72 h.
For experiment [4], the system named is Mycobacterium tuberculosis. As to the kind of experiment: Antimycobacterial activity against Mycobacterium tuberculosis assessed as inhibition of mycolic acid biosynthesis by TLC. Format: functional, organism-based. An outline of the steps: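 Cells saponified in 40% KOH/methoxyethanol overnight at 100 °C, acidified with H2SO4, lipids ether-extracted, fatty acids methylated; methyl esters resolved by silica TLC in dichloromethane, phosphorimaged.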

Experiment [5] relates to Mycobacterium tuberculosis. As to the kind of experiment: Selectivity ratio of MIC for isoniazid to compound for Mycobacterium tuberculosis MYC5165. Type of experiment: functional.
Experiment [6] concerns Mycobacterium tuberculosis. The experiment is described as follows: Selectivity ratio of MIC for isoniazid to compound for Mycobacterium tuberculosis 1400. Type of experiment: functional.

On to `CC(C)=CCOc1ccc(/C=C/C(=O)N/N=c2/[nH]ncc3ccccc23)cc1`, for which the “Selectivity Index” value in experiment [1] was 1. Further, the MIC in experiment [2] was determined as 21 µM (≈ 7.86 µg/mL). In experiment [3], the pIC50 is 4.59.

Compound `CCOc1ccc(/C=C/C(=O)N/N=c2/[nH]ncc3ccccc23)cc1` registered a minimal inhibitory concentration (MIC) in experiment [2] of 12 µM (≈ 4.01 µg/mL).

Regarding `CC(C)=CCC/C(C)=C/COc1ccc(C2CC2c2nnc3c4ccccc4cnn23)cc1` (racemic), inhibition of growth in experiment [2] (MIC) required 28 µM (≈ 12.3 µg/mL).

As for `CC(C)=CCOc1ccc(/C=C/C(=O)NNC(=O)c2ccncc2)cc1`, the “Selectivity Index” value in experiment [1] was found to be 111. Also, the MIC in experiment [2] turned out to be 2.3 µM (≈ 0.808 µg/mL). The same compound gave a pIC50 in experiment [3] of 3.59. In experiment [4], the inhibition entry was “Active”.

The compound `O=C(/C=C/c1ccc(OC(F)(F)F)cc1)N/N=c1/[nH]ncc2ccccc12` yielded an MIC in experiment [2] of 21 µM (≈ 7.86 µg/mL).

Consider `COc1ccc(/C=C/c2nnc3c4ccccc4cnn23)cc1`, for which the “Selectivity Index” value in experiment [1] is 13. The MIC in experiment [2] worked out at 53 µM (≈ 16 µg/mL). This compound showed a pIC50 in experiment [3] of 3.16.

In turn, `COc1ccc(C2CC2c2nnc3c4ccccc4cnn23)cc1` (racemic) displayed an MIC in experiment [2] of 395 µM (≈ 125 µg/mL).

For the compound `CCOc1ccc(/C=C/C(=O)NNC(=O)c2ccncc2)cc1`, the MIC in experiment [2] is 1.3 µM (≈ 0.405 µg/mL). For the same compound, in experiment [4], the inhibition entry was “Active”.

`FC(F)(F)Oc1ccc(C2CC2c2nnc3c4ccccc4cnn23)cc1` (racemic) registered an MIC in experiment [2] of 170 µM (≈ 63 µg/mL).

For `CC(C)=CCC/C(C)=C/COc1ccc(/C=C/c2nnc3c4ccccc4cnn23)cc1`, the “Selectivity Index” value in experiment [1] came to 13. In experiment [2], this compound showed an MIC of 19 µM (≈ 8.07 µg/mL). In experiment [3], this compound had a pIC50 of 3.59.

Consider `CC(C)=CCOc1ccc(/C=C/c2nnc3c4ccccc4cnn23)cc1`, for which the “Selectivity Index” value in experiment [1] worked out at 320. Moreover, the Ratio came to 1800 in experiment [5] and 100 in experiment [6]. The same compound registered an MIC in experiment [2] of 1.4 µM (≈ 0.499 µg/mL). This compound also gave a pIC50 in experiment [3] of 3.35.

With `FC(F)(F)Oc1ccc(/C=C/c2nnc3c4ccccc4cnn23)cc1`, inhibition of growth in experiment [2] (MIC) required 702 µM (≈ 250 µg/mL).

As to `CC(C)=CCOc1ccc(C2CC2c2nnc3c4ccccc4cnn23)cc1` (racemic), the MIC in experiment [2] was 21 µM (≈ 7.78 µg/mL).

In experiment [2], `O=C(/C=C/c1ccc(OC(F)(F)F)cc1)NNC(=O)c1ccncc1` yielded a minimum inhibitory concentration (MIC) of 1.1 µM (≈ 0.386 µg/mL). For the same compound, in experiment [4], the inhibition entry was “Active”.

Turning to `O=C(/C=C/c1ccc(OCC(F)(F)F)cc1)NNC(=O)c1ccncc1`, the MIC in experiment [2] was 2.2 µM (≈ 0.804 µg/mL). In addition, the inhibition result in experiment [4] is “Active”.

Regarding `FC(F)(F)COc1ccc(C2CC2c2nnc3c4ccccc4cnn23)cc1` (racemic), 1300 µM (≈ 500 µg/mL) was the least that counted as inhibitory in experiment [2] (MIC).

As to `COc1ccc(/C=C/C(=O)NNC(=O)c2ccncc2)cc1`, the “Selectivity Index” value in experiment [1] is 560. The compound further yielded an MIC in experiment [2] of 0.3 µM (≈ 0.0892 µg/mL). In addition, in experiment [3], the negative-log IC50 (pIC50) is 3.77. Besides, in experiment [4], the inhibition result was “Active”.

In experiment [2], `COc1ccc(/C=C/C(=O)N[C@@H]2CONC2=O)cc1` registered a minimum inhibitory concentration (MIC) of 950 µM (≈ 249 µg/mL).

With `CC(C)=CCC/C(C)=C/COc1ccc(/C=C/C(=O)N/N=c2/[nH]ncc3ccccc23)cc1`, in experiment [1], the “Selectivity Index” value is 0.8. In experiment [2], this compound returned an MIC of 72 µM (≈ 31.9 µg/mL). The compound also showed a pIC50 in experiment [3] of 4.25.

On to `COc1ccc(/C=C/C(=O)N/N=c2/[nH]ncc3ccccc23)cc1`, for which the “Selectivity Index” value in experiment [1] turned out to be 8. In experiment [2], this compound came in with an MIC of 50 µM (≈ 16 µg/mL). The pIC50 in experiment [3] was 3.36.

For the compound `FC(F)(F)COc1ccc(/C=C/c2nnc3c4ccccc4cnn23)cc1`, 170 µM (≈ 63 µg/mL) was the least that counted as inhibitory in experiment [2] (MIC).

Turning to `CCOc1ccc(C2CC2c2nnc3c4ccccc4cnn23)cc1` (racemic), the MIC in experiment [2] was 378 µM (≈ 125 µg/mL).

For `NNC(=O)c1ccncc1` [ISONIAZID], the “Selectivity Index” value in experiment [1] is above 6081. In experiment [2], it took 0.6 µM (≈ 0.0823 µg/mL) to inhibit growth (MIC). The compound further gave a pIC50 in experiment [3] below 2.44.

As to `CC(C)=CCC/C(C)=C/COc1ccc(/C=C/C(=O)NNC(=O)c2ccncc2)cc1`, the “Selectivity Index” value in experiment [1] is reported as 22. In experiment [2], this compound showed a minimal inhibitory concentration (MIC) of 1.9 µM (≈ 0.797 µg/mL). The compound further showed a negative-log IC50 (pIC50) in experiment [3] of 4.37. The inhibition result in experiment [4] was “Active”.

Take `CCOc1ccc(/C=C/c2nnc3c4ccccc4cnn23)cc1`: in experiment [2], the minimum inhibitory concentration (MIC) stood at 39 µM (≈ 12.3 µg/mL).

Take `O=C(/C=C/c1ccc(OCC(F)(F)F)cc1)N/N=c1/[nH]ncc2ccccc12`: the lowest concentration to inhibit growth in experiment [2] (MIC) was 20 µM (≈ 7.77 µg/mL).
